Measured values: ChEMBL document CHEMBL3425486, “Lathyrol diterpenes as modulators of P-glycoprotein dependent multidrug resistance: structure-activity relationship studies on Euphorbia factor L3 derivatives” (J Med Chem, 2015)

Experiments:
MCF7 = experiment: Cytotoxicity against human MCF7 cells assessed as reduction in cell viability after 48 hrs by SRB colorimetric assay; type: functional, cell-based; details: MCF7, 48 h
Outline: (§1)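 MCF-7 from ATCC and its stepwise ADR-selected resistant subline, grown in RPMI-1640 with 10% FBS and penicillin/streptomycin at 37 °C, 5% CO2. 1 × 10^4 cells/well exposed to graded compound concentrations for 48 h. Cells fixed with 10% TCA, stained with 0.4% SRB in 1% acetic acid, dye extracted with 10 mM Tris base, OD read at 490 nm. Taxol positive control.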

[1] = biological target: ATP-dependent translocase ABCB1 (Homo sapiens, UniProt P08183); experiment: Inhibition of P-gp in human MCF7/ADR cells assessed as reversal of multidrug resistance by measuring relative enhancement intensity for adriamycin-induced cytotoxicity at 10 uM after 48 hrs by SRB colorimetric assay; type: cell-based; design: scale not given: the % may be the effect or the level left; details: nci/adr-res
[2] = Cytotoxicity against human MCF7/ADR cells assessed as reduction in cell viability after 48 hrs by SRB colorimetric assay; type: functional, cell-based; details: NCI/ADR-RES; outline: as §1
NCI/ADR-RES = experiment: Inhibition of P-gp in human MCF7/ADR cells assessed as reversal of multidrug resistance at 10 uM by measuring ratio of EC50(adriamycin)/EC50(adriamycin + compound) after 48 hrs by SRB colorimetric assay; type: cell-based
[3] = Inhibition of P-gp in human MCF7/ADR cells assessed as reversal of multidrug resistance at 10 uM by measuring EC50 for adriamycin-induced cytotoxicity after 48 hrs by SRB colorimetric assay; details: nci/adr-res

ATP-dependent translocase ABCB1, sequence (P08183 whole entry): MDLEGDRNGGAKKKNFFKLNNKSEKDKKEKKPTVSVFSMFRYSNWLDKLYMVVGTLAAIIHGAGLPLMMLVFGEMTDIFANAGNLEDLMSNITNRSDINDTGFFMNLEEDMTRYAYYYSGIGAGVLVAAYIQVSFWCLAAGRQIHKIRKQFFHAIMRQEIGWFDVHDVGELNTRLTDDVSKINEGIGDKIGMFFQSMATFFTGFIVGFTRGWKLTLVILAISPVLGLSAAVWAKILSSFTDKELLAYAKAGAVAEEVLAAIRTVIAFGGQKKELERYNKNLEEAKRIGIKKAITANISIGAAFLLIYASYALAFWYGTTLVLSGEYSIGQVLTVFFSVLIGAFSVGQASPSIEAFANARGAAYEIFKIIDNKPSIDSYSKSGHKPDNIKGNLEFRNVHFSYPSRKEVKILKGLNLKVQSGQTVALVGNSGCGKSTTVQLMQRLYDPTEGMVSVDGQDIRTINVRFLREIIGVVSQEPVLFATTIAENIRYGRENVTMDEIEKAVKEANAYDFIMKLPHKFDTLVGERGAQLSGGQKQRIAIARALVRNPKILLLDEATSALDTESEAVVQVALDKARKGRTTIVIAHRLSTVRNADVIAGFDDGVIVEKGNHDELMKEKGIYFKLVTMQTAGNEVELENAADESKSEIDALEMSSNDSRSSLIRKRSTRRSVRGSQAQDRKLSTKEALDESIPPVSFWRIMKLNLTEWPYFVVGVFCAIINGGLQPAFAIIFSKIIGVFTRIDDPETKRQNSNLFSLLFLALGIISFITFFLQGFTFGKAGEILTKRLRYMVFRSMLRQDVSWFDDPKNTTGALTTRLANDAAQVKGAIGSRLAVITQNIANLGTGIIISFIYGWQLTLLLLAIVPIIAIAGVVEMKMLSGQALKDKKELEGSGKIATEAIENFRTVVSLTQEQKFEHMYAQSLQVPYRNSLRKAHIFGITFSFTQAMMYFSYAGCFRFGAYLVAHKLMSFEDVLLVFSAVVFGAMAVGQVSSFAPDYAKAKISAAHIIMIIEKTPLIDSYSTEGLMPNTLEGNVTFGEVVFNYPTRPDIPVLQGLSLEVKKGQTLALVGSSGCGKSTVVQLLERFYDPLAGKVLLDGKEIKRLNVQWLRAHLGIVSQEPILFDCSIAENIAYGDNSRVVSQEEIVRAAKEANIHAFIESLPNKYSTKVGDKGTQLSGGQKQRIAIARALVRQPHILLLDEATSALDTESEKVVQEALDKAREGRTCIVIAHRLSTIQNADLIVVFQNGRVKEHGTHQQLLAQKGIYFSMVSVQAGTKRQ

Compound | IC50 (MCF7) [µM] | Activity [1] [%] | IC50 [2] [µM] | Ratio EC50 (NCI/ADR-RES) | EC50 [3] [µM]
C=C1CC[C@H]2[C@@H]([C@@H]3O[C@]4(C[C@H](C)[C@H](OC(=O)Cc5ccccc5)[C@@H]4[C@H]1OC(=O)Cc1ccccc1)C(=O)[C@@H]3C)C2(C)C | 28.5 | 4 | 55 | 1.6 | 
C=C1CC[C@H]2[C@@H](/C=C(\C)C(=O)[C@@]3(O)C[C@H](C)[C@H](O)[C@@H]3[C@H]1OC(=O)CCc1ccccc1)C2(C)C | 11 | 11.6 | 23.4 | 3.5 | 
C=C1CC[C@H]2[C@@H](/C=C(\C)C(=O)[C@@]3(O)C[C@H](C)[C@H](OC(=O)Cc4cccc5ccccc45)[C@@H]3[C@H]1OC(=O)Cc1cccc3ccccc13)C2(C)C | 13.4 | 10.1 | > 100 | 1.4 | 
C=C1CC[C@H]2[C@@H](/C=C(\C)C(=O)[C@@]3(O)C[C@H](C)[C@H](OC(=O)/C=C/c4ccccc4)[C@@H]3[C@H]1OC(=O)c1ccccc1)C2(C)C | 14.2 | 12.1 | 42.1 | 9.8 | 
C=C1CC[C@H]2[C@@H](/C=C(\C)C(=O)[C@@]3(O)C[C@H](C)[C@H](OC(=O)Cc4ccccc4)[C@@H]3[C@H]1OC(=O)Cc1ccccc1)C2(C)C | 8.93 | 9.5 | 36.3 | 2.6 | 
C=C1CC[C@H]2[C@@H](/C=C(\C)C(=O)[C@@]3(O)C[C@H](C)[C@H](O)[C@@H]3[C@H]1OC(=O)CCCCC)C2(C)C | 18.1 | 9.1 | 46.1 | 3 | 11.45
C=C1CC[C@H]2[C@@H](/C=C(\C)C(=O)[C@@]3(O)C[C@H](C)[C@H](O)[C@@H]3[C@H]1OC(=O)/C=C/c1ccccc1)C2(C)C | 8.24 | 9.1 | 58.8 | 2.7 | 
C=C1CC[C@H]2[C@@H](/C=C(\C)C(=O)[C@@]3(O)C[C@H](C)[C@H](OC(C)=O)[C@@H]3[C@H]1OC(C)=O)C2(C)C | 21.6 | 4.7 | 41 | 4.1 | 
C=C1CC[C@H]2[C@@H](/C=C(\C)C(=O)[C@@]3(O)C[C@H](C)[C@H](O)[C@@H]3[C@H]1OC(=O)CCCC)C2(C)C | 13.1 | 0.1 | 57.9 | 0.8 | 
C=C1CC[C@H]2[C@@H]([C@@H]3O[C@]4(C[C@H](C)[C@H](OC(=O)CCc5ccccc5)[C@@H]4[C@H]1OC(=O)CCc1ccccc1)C(=O)[C@H]3C)C2(C)C | 46.8 | 6.9 | > 100 | 1.2 | 
C=C1CC[C@H]2[C@@H]([C@@H]3O[C@]4(C[C@H](C)[C@H](OC(=O)/C=C/c5ccccc5)[C@@H]4[C@H]1OC(=O)/C=C/c1ccccc1)C(=O)[C@H]3C)C2(C)C | 64.2 | 2.1 | > 100 | 3.6 | 9.68
C=C1CC[C@H]2[C@@H]([C@@H]3O[C@]4(C[C@H](C)[C@H](OC(=O)Cc5ccccc5)[C@@H]4[C@H]1OC(=O)Cc1ccccc1)C(=O)[C@H]3C)C2(C)C | 28.5 | 11.6 | > 100 | 2.1 | 
C=C1CC[C@H]2[C@@H](/C=C(\C)C(=O)[C@@]3(O)C[C@H](C)[C@H](OC(=O)CCC)[C@@H]3[C@H]1OC(=O)CCC)C2(C)C | 18.5 | 4 | 50.9 | 2.4 | 14.49
C=C1CC[C@H]2[C@@H](/C=C(\C)C(=O)[C@@]3(O)C[C@H](C)[C@H](O)[C@@H]3[C@H]1OC(=O)C(C)C)C2(C)C | 17 | 10.1 | 66.3 | 3.2 | 
C=C1CC[C@H]2[C@@H]([C@@H]3O[C@]4(C[C@H](C)[C@H](OC(=O)c5ccccc5)[C@@H]4[C@H]1OC(=O)c1ccccc1)C(=O)[C@@H]3C)C2(C)C | 25.2 | 6.8 | > 100 | 3.2 | 
C=C1CC[C@H]2[C@@H](/C=C(\C)C(=O)[C@@]3(O)C[C@H](C)[C@H](O)[C@@H]3[C@H]1O)C2(C)C | 34 | 7.3 | 59.6 | 3 | 
C=C1CC[C@H]2[C@@H](/C=C(\C)C(=O)[C@@]3(O)C[C@H](C)[C@H](OC(=O)CC)[C@@H]3[C@H]1OC(=O)Cc1ccccc1)C2(C)C | 9.57 | 9.3 | 76 | 8.1 | 

Compound | IC50 (MCF7) [µM] | Activity [1] [%] | IC50 [2] [µM] | Ratio EC50 (NCI/ADR-RES) | EC50 [3] [µM]
C=C1CC[C@H]2[C@@H]([C@@H]3O[C@]4(C[C@H](C)[C@H](OC(=O)CCc5ccccc5)[C@@H]4[C@H]1OC(=O)CCc1ccccc1)C(=O)[C@@H]3C)C2(C)C | 14.2 | 8.3 | 40.1 | 1.6 | 
C=C1CC[C@H]2[C@@H](/C=C(\C)C(=O)[C@@]3(O)C[C@H](C)[C@H](OC(=O)CCc4ccccc4)[C@@H]3[C@H]1OC(=O)CCc1ccccc1)C2(C)C | 28.7 | 6 | > 100 | 1.3 | 
C=C1CC[C@H]2[C@@H](/C=C(\C)C(=O)[C@@]3(O)C[C@H](C)[C@H](OC(=O)CCCCC)[C@@H]3[C@H]1OC(=O)CCCCC)C2(C)C | 47.1 | 5.8 | > 100 | 1.9 | 18.51
C=C1CC[C@H]2[C@@H](/C=C(\C)C(=O)[C@@]3(O)C[C@H](C)[C@H](O)[C@@H]3[C@H]1OC(=O)c1ccccc1)C2(C)C | 11.6 | 7.5 | 55.3 | 1.5 | 
C=C1CC[C@H]2[C@@H](/C=C(\C)C(=O)[C@@]3(O)C[C@H](C)[C@H](OC(=O)CC)[C@@H]3[C@H]1OC(=O)c1ccccc1)C2(C)C | 8.47 | 12.1 | 63.3 | 8.2 | 4.22
C=C1CC[C@H]2[C@@H]([C@@H]3O[C@]4(C[C@H](C)[C@H](OC(=O)Cc5cccc6ccccc56)[C@@H]4[C@H]1OC(=O)Cc1cccc4ccccc14)C(=O)[C@H]3C)C2(C)C | 84.9 | 10.4 | > 100 | 1.4 | 
C=C1CC[C@H]2[C@@H](/C=C(\C)C(=O)[C@@]3(O)C[C@H](C)[C@H](O)[C@@H]3[C@H]1OC(C)=O)C2(C)C | 26.6 | 7.1 | 80.7 | 1.9 | 
C=C1CC[C@H]2[C@@H](/C=C(\C)C(=O)[C@@]3(O)C[C@H](C)[C@H](OC(=O)CC)[C@@H]3[C@H]1OC(=O)CC)C2(C)C | 18.6 | 4.6 | 45 | 2.8 | 
C=C1CC[C@H]2[C@@H]([C@@H]3O[C@]4(C[C@H](C)[C@H](OC(=O)CCCCC)[C@@H]4[C@H]1OC(=O)CCCCC)C(=O)[C@H]3C)C2(C)C | 48.1 | 6.8 | > 100 | 7 | 
C=C1CC[C@H]2[C@@H](/C=C(\C)C(=O)[C@@]3(O)C[C@H](C)[C@H](OC(=O)c4ccccc4)[C@@H]3[C@H]1OC(=O)Cc1cccc3ccccc13)C2(C)C | 4.16 | 11.1 | > 100 | 4 | 
C=C1CCC(=C(C)C)[C@H]2C[C@@H](C)C(=O)[C@@]3(C[C@H](C)[C@H](OC(C)=O)[C@@H]3[C@H]1OC(C)=O)O2 | 45.8 | 2.4 | 65.2 | 1.9 | 
C=C1CC[C@H]2[C@@H](/C=C(\C)C(=O)[C@@]3(O)C[C@H](C)[C@H](O)[C@@H]3[C@H]1OC(=O)c1cccnc1)C2(C)C | 17.3 | 10.3 | 19.3 | 2.3 | 
C=C1CC[C@H]2[C@@H](/C=C(\C)C(=O)[C@@]3(O)C[C@H](C)[C@H](O)[C@@H]3[C@H]1OC(=O)CC(C)C)C2(C)C | 14.8 | 4.7 | 60.8 | 4.1 | 
C=C1CC[C@H]2[C@@H]([C@@H]3O[C@]4(C[C@H](C)[C@H](OC(=O)CCC)[C@@H]4[C@H]1OC(=O)CCC)C(=O)[C@H]3C)C2(C)C | 19.1 | 7.7 | > 100 | 3 | 
C=C1CC[C@H]2[C@@H](/C=C(\C)C(=O)[C@@]3(O)C[C@H](C)[C@H](O)[C@@H]3[C@H]1OC(=O)CC)C2(C)C | 32.1 | 11.3 | 53.5 | 2.3 | 
C=C1CC[C@H]2[C@@H](/C=C(\C)C(=O)[C@@]3(O)C[C@H](C)[C@H](O)[C@@H]3[C@H]1OC(=O)Cc1ccccc1)C2(C)C | 14.8 | 9.6 | 42.9 | 7.4 | 
